Source: ChEMBL document CHEMBL1148725, “2,2,2-Trichloro-N-({2-[2-(dimethylamino)ethyl]-1,3-dioxo-2,3-dihydro-1H-benzo[de]isoquinolin- 5-yl}carbamoyl)acetamide (UNBS3157), a novel nonhematotoxic naphthalimide derivative with potent antitumor activity” (J Med Chem, 2007)
Active and inactive are the calls of the source. The calls are words filed in the database; no cut-off is given here.

Columns and labels:
Mus musculus [1] = test: Hematotoxicity in B6D2F1 mouse assessed as platelet count at 10 mg/kg, po; assay type: organism-based; parameters: dose 10 mg/kg, route oral; settings: in vivo
Mus musculus [2] = test: Hematotoxicity in B6D2F1 mouse assessed as platelet count at 20 mg/kg, po; assay type: organism-based; parameters: dose 20 mg/kg, route oral; settings: in vivo
Mus musculus [3] = test: Hematotoxicity in B6D2F1 mouse assessed as RBC count at 5 mg/kg, po; assay type: organism-based; parameters: dose 5 mg/kg, route oral; settings: in vivo
[4] = Antiproliferative activity against Hs683 cells after 72 hrs by MTT assay; assay type: functional, cell-based, Homo sapiens, Hs 683
How it was run: (§1)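 Cells cultured with each compound for three days; growth then read by the MTT colorimetric assay and reported as IC50 (µM).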

[5] = Antiproliferative activity against U373MG cells after 72 hrs by MTT assay; assay type: functional, cell-based, Homo sapiens, U-373MG ATCC; how it was run: as §1
HCT-15 = test: Antiproliferative activity against HCT15 cells after 72 hrs by MTT assay; assay type: functional, cell-based, Homo sapiens; how it was run: as §1
LoVo = test: Antiproliferative activity against LoVo cells after 72 hrs by MTT assay; assay type: functional, cell-based, Homo sapiens; how it was run: as §1
A549 = test: Antiproliferative activity against A549 cells after 72 hrs by MTT assay; assay type: functional, cell-based, Homo sapiens; how it was run: as §1
MCF7 = test: Antiproliferative activity against MCF7 cells after 72 hrs by MTT assay; assay type: functional, cell-based, Homo sapiens; settings: Homo sapiens, MCF7, 72 h; how it was run: as §1
[6] = Toxicity in ip dosed B6D2F1 mouse; assay type: organism-based; settings: in vivo
How it was run: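 Acute MTD was set by a single i.p. dose to groups of three healthy female B6D2F1 mice, at 2.5, 5, 10, 20, 40, 80 and 160 mg/kg. The MTD is the dose just below the lowest dose that killed at least one mouse.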

L1210 [7] = test: Antitumor activity in L1210 cells xenografted B6D2F1 mouse at 5 mg/kg, ip relative to control; assay type: functional; settings: route intraperitoneal
How it was run: (§2)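 Mice grafted with L1210 leukaemia cells on day 0, then dosed i.p. four times weekly on days 1-4 and 8-11. Five mice per group. Outcome is %T/C, the median survival of treated over control. Kruskal-Wallis test followed by Dunn comparisons against control.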

L1210 [8] = test: Antitumor activity in L1210 cells xenografted B6D2F1 mouse at 10 mg/kg, ip relative to control; assay type: functional; settings: route intraperitoneal; how it was run: as §2
L1210 [9] = test: Antitumor activity in L1210 cells xenografted B6D2F1 mouse at 20 mg/kg, ip relative to control; assay type: functional; settings: route intraperitoneal; how it was run: as §2
L1210 [10] = test: Antitumor activity in L1210 cells xenografted B6D2F1 mouse at 40 mg/kg, ip relative to control; assay type: functional; settings: route intraperitoneal; how it was run: as §2
L1210 [11] = test: Antitumor activity in L1210 cells xenografted B6D2F1 mouse at 2.5 mg/kg, ip relative to control; assay type: functional; settings: route intraperitoneal; how it was run: as §2
Mus musculus [12] = test: Hematotoxicity in B6D2F1 mouse assessed as platelet count at 5 mg/kg, iv; assay type: organism-based; parameters: dose 5 mg/kg, route intravenous; settings: in vivo
Mus musculus [13] = test: Hematotoxicity in B6D2F1 mouse assessed as platelet count at 10 mg/kg, iv; assay type: organism-based; parameters: dose 10 mg/kg, route intravenous; settings: in vivo
Mus musculus [14] = test: Hematotoxicity in B6D2F1 mouse assessed as WBC count at 10 mg/kg, iv; assay type: organism-based; parameters: dose 10 mg/kg, route intravenous; settings: in vivo
Mus musculus [15] = test: Hematotoxicity in B6D2F1 mouse assessed as RBC count at 5 mg/kg, iv; assay type: organism-based; parameters: dose 5 mg/kg, route intravenous; settings: in vivo
Mus musculus [16] = test: Hematotoxicity in B6D2F1 mouse assessed as RBC count at 10 mg/kg, iv; assay type: organism-based; parameters: dose 10 mg/kg; settings: in vivo
Mus musculus [17] = test: Hematotoxicity in B6D2F1 mouse assessed as WBC count at 5 mg/kg, iv; assay type: organism-based; parameters: dose 5 mg/kg, route intravenous; settings: in vivo
Mus musculus [18] = test: Hematotoxicity in B6D2F1 mouse assessed as platelet count at 5 mg/kg, po; assay type: organism-based; parameters: dose 5 mg/kg, route oral; settings: in vivo
Mus musculus [19] = test: Hematotoxicity in B6D2F1 mouse assessed as RBC count at 10 mg/kg, po; assay type: organism-based; parameters: dose 10 mg/kg, route oral; settings: in vivo
Mus musculus [20] = test: Hematotoxicity in B6D2F1 mouse assessed as RBC count at 20 mg/kg, po; assay type: organism-based; parameters: dose 20 mg/kg, route oral; settings: in vivo
Mus musculus [21] = test: Hematotoxicity in B6D2F1 mouse assessed as WBC count at 5 mg/kg, po; assay type: organism-based; parameters: dose 5 mg/kg, route oral; settings: in vivo
Mus musculus [22] = test: Hematotoxicity in B6D2F1 mouse assessed as WBC count at 10 mg/kg, po; assay type: organism-based; parameters: dose 10 mg/kg, route oral; settings: in vivo
Mus musculus [23] = test: Hematotoxicity in B6D2F1 mouse assessed as WBC count at 20 mg/kg, po; assay type: organism-based; parameters: dose 20 mg/kg, route oral; settings: in vivo
[24] = Antitumor activity against mouse MXT-HI cells xenografted in B6D2F1 mouse at 20 mg/kg, ip relative to control; assay type: functional; settings: route intraperitoneal
How it was run: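 MXT-HI mammary adenocarcinoma grafted s.c. onto female B6D2F1 mice. Dosing i.p., five injections weekly for three weeks from day 14 post-graft. Nine mice per group. Tumour surface area measured, and survival expressed as %T/C, the ratio of treated to control median survival time.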

Mus musculus [25] = test: Toxicity in B6D2F1 mouse at 40 mg/kg, ip; assay type: organism-based; parameters: dose 40 mg/kg, route intraperitoneal; settings: in vivo
Mus musculus [26] = test: Hematotoxicity in B6D2F1 mouse assessed as RBC count at 2.5 mg/kg, po; assay type: organism-based; parameters: dose 2.5 mg/kg, route oral; settings: in vivo
L1210 [27] = test: Antitumor activity in L1210 cells xenografted B6D2F1 mouse at 80 mg/kg, ip relative to control; assay type: functional; settings: route intraperitoneal; how it was run: as §2
Mus musculus [28] = test: Hematotoxicity in B6D2F1 mouse assessed as platelet count at 2.5 mg/kg, iv; assay type: organism-based; parameters: dose 2.5 mg/kg, route intravenous; settings: in vivo
Mus musculus [29] = test: Hematotoxicity in B6D2F1 mouse assessed as RBC count at 2.5 mg/kg, iv; assay type: organism-based; parameters: dose 2.5 mg/kg, route intravenous; settings: in vivo
Mus musculus [30] = test: Hematotoxicity in B6D2F1 mouse assessed as WBC count at 2.5 mg/kg, iv; assay type: organism-based; parameters: dose 2.5 mg/kg, route intravenous; settings: in vivo
Mus musculus [31] = test: Hematotoxicity in B6D2F1 mouse assessed as platelet count at 2.5 mg/kg, po; assay type: organism-based; parameters: dose 2.5 mg/kg, route oral; settings: in vivo
Mus musculus [32] = test: Hematotoxicity in B6D2F1 mouse assessed as WBC count at 2.5 mg/kg, po; assay type: organism-based; parameters: dose 2.5 mg/kg, route oral; settings: in vivo
Mus musculus [33] = test: Toxicity in B6D2F1 mouse at 80 mg/kg, ip; assay type: organism-based; parameters: dose 80 mg/kg, route intraperitoneal; settings: in vivo
How it was run: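 Healthy female B6D2F1 mice, 10 per group, dosed i.p. in DMSO/saline (5:95 v/v) three times weekly for five weeks at two levels set relative to MTD; sacrificed 3 days after final dose; platelet, RBC and WBC counted by Coulter counter.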

Homo sapiens = species on record: Homo sapiens; test: Inhibition of human topoisomerase 2 at 50 uM by plasmid linearization assay
PC-3 = test: Induction of senescence in human PC3 cells; assay type: functional, cell-based
How it was run: (§3)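 SA-β-galactosidase staining of PC-3 and DU-145 prostate cancer cells after 72 h at 10 µM; adriamycin 20 nM as positive control; expressed as percentage of positively stained cells.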

DU-145 = test: Induction of senescence in human DU145 cells; assay type: functional, cell-based; how it was run: as §3

Structure (SMILES) | Activity (Mus musculus [1]) | Activity (Mus musculus [3]) | IC50 (MCF7) [µM] | MTD [6] [mg/kg] | Activity (L1210 [7]) [%] | Activity (L1210 [8]) [%] | Activity (L1210 [9]) [%] | Activity (L1210 [10]) [%] | Activity (Mus musculus [12]) | Activity (Mus musculus [15]) | Activity (Mus musculus [17]) | Activity (Mus musculus [18]) | Activity (Mus musculus [19]) | Activity (Mus musculus [21]) | Activity (Mus musculus [22]) | Activity (Mus musculus [25]) | also measured
CN(C)CCN1C(=O)c2cccc3cc(N)cc(c23)C1=O [AMONAFIDE] | 916 10^3 /uL | 9.82 10^6 /uL | 5.8 | 40 | 140 | 122 | 121 | 49 | 461 10^3 /uL | 8.59 10^6 /uL | 3.33 10^3 /uL | 892 10^3 /uL | 10.05 10^6 /uL | 3.26 10^3 /uL | 3.06 10^3 /uL | Toxic | Activity (Mus musculus [2]): 806 10^3 /uL; IC50 ([4]; hs 683): 3.9 µM; IC50 ([5]; u-373mg atcc): 3.5 µM; IC50 (HCT-15; hct-15): 5.2 µM; IC50 (LoVo; lovo): 2.7 µM; IC50 (A549; a549): 3.8 µM; Activity (L1210 [11]): 109%; Activity (Mus musculus [13]): 390 10^3 /uL; Activity (Mus musculus [14]): 3.07 10^3 /uL; Activity (Mus musculus [16]): 9.54 10^6 /uL; Activity (Mus musculus [20]): 9.54 10^6 /uL; Activity (Mus musculus [23]): 2.93 10^3 /uL; Activity [24]: 143%
CC(=O)Nc1cc2c3c(cccc3c1)C(=O)N(CCN(C)C)C2=O | 922 10^3 /uL | 10.25 10^6 /uL | > 10 | 40 | 111 | 149 | >300 | 48 | 351 10^3 /uL | 9.59 10^6 /uL | 2.5 10^3 /uL | 968 10^3 /uL | 9.64 10^6 /uL | 2.74 10^3 /uL | 2.66 10^3 /uL | Toxic | Activity (Mus musculus [26]): 10.01 10^6 /uL; IC50 ([4]; Homo sapiens, Hs 683, 72 h): > 10 µM; IC50 ([5]; Homo sapiens, U373 MG, 72 h): 9 µM; IC50 (HCT-15; Homo sapiens, HCT-15, 72 h): 7.8 µM; IC50 (LoVo; Homo sapiens, LoVo, 72 h): > 10 µM; IC50 (A549; Homo sapiens, A549, 72 h): > 10 µM; Activity (L1210 [27]): 47%; Activity (Mus musculus [28]): 470 10^3 /uL; Activity (Mus musculus [29]): 9.74 10^6 /uL; Activity (Mus musculus [30]): 3.97 10^3 /uL; Activity (Mus musculus [31]): 961 10^3 /uL; Activity (Mus musculus [32]): 2.66 10^3 /uL; Activity (Mus musculus [33]): Toxic; Activity (Homo sapiens): Active
COc1cccc2c1C(=O)c1c(O)c3c(c(O)c1C2=O)C[C@@](O)(C(=O)CO)C[C@@H]3O[C@H]1C[C@H](N)[C@H](O)[C@H](C)O1 |  |  |  |  |  |  |  |  |  |  |  |  |  |  |  |  | Activity (PC-3): inactive; Activity (DU-145): Active
